Experimental data reported in ChEMBL document CHEMBL4732020, “The modulatory role of sulfated and non-sulfated small molecule heparan sulfate-glycomimetics in endothelial dysfunction: absolute structural clarification, molecular docking and simulated dynamics, SAR analyses and ADMET studies” (RSC Med Chem, 2021).

Experiments:
HepG2 (Homo sapiens) = assay: Cytotoxicity against HepG2 cells assessed as reduction in cell viability incubated for 72 hrs by MTT assay; conditions: hepg2, 72 h
HepG2 [1] = assay: Antioxidant activity in human HepG2 cells assessed as decrease in FFA-induced NADPH oxidase activity by lucigenin-enhanced chemiluminescence based scintillation counting method relative to control; assay type: functional
Procedure, shortened: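 HepG2 cells given FFA-BSA (palmitate 100 µmol/L) with glycomimetics 1 µmol/L for 3 h, or 12 h pretreatment then 3 h palmitate. Homogenized in 20 mmol/L H2KPO4/1 mmol/L EDTA with protease inhibitors. 50 µg protein with NADPH 100 µmol/L and lucigenin 5 µmol/L; luminescence over 200 s. Basal activity subtracted; expressed as RLU/min/µg protein.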

HepG2 [2] = assay: Cytotoxicity against human HepG2 cells assessed as reduction in cell viability incubated for 72 hrs by MTT assay; assay type: cell-based; conditions: hepg2, 72 h
Procedure, shortened: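 HepG2 plated 24 h before dosing. Compound at 8 concentrations in triplicate, serially diluted in 0.5% DMSO growth medium, for 72 h. MTT loaded 1 h before end; solubilised in DMSO, read at 570 nm. Significance limits come from vehicle wells. Minimum effective concentration taken from the lowest concentration exceeding significance; AC50 fitted when dose-response is clear.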

HepG2 [3] = assay: Antioxidant activity in human HepG2 cells assessed as decrease in FFA-induced ROS production after 24 hrs by ethidium/DAPI based fluorescence assay relative to control; assay type: functional
Procedure, shortened: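 Cells in serum-free DMEM with 2% fatty-acid-free BSA or palmitate-BSA (100 µmol/L) plus glycomimetics (1 or 10 µmol/L) for 24 h. Then 10 µmol/L dihydroethidium in Hepes-buffered solution for 30 min, DAPI 0.3 µmol/L counterstain. Fluorescence microscopy with constant imaging settings; ROS taken as ethidium/DAPI fluorescence ratio.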

[4] = Chemical stability of compound; assay type: physicochemical
HepG2 [5] = assay: Antioxidant activity in human HepG2 cells assessed as decrease in FFA-induced oxidatively stress by measuring NO production using DAF-2 by H2DCFDA dye based fluorescence assay relative to control; assay type: functional; design: concentration or dose not given beside the values
Procedure, shortened: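 Palmitate (100 µmol/L)-BSA stressed HepG2 with glycomimetics 1 µmol/L (3 h co-treatment or 12 h pretreatment). For NO: L-arginine 100 µmol/L for 5 min at 37 °C, DAF-2 0.1 µmol/L for 2 min, then A23187 for 30 min; ex 485/em 540 nm, autofluorescence subtracted. L-NAME 100 µmol/L in some runs. ROS: CM-H2DCFDA 10 µmol/L, 30 min, 37 °C, ex 490/em 540 nm.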

[6] = molecular target: T1, Nitric oxide synthase 3 (Homo sapiens) (UniProt P29474); assay: Induction of eNOS phosphorylation in FFA-induced oxidatively stress human HepG2 cells by Western blot analysis relative to control; design: concentration or dose not given beside the values
T1 sequence (whole entry): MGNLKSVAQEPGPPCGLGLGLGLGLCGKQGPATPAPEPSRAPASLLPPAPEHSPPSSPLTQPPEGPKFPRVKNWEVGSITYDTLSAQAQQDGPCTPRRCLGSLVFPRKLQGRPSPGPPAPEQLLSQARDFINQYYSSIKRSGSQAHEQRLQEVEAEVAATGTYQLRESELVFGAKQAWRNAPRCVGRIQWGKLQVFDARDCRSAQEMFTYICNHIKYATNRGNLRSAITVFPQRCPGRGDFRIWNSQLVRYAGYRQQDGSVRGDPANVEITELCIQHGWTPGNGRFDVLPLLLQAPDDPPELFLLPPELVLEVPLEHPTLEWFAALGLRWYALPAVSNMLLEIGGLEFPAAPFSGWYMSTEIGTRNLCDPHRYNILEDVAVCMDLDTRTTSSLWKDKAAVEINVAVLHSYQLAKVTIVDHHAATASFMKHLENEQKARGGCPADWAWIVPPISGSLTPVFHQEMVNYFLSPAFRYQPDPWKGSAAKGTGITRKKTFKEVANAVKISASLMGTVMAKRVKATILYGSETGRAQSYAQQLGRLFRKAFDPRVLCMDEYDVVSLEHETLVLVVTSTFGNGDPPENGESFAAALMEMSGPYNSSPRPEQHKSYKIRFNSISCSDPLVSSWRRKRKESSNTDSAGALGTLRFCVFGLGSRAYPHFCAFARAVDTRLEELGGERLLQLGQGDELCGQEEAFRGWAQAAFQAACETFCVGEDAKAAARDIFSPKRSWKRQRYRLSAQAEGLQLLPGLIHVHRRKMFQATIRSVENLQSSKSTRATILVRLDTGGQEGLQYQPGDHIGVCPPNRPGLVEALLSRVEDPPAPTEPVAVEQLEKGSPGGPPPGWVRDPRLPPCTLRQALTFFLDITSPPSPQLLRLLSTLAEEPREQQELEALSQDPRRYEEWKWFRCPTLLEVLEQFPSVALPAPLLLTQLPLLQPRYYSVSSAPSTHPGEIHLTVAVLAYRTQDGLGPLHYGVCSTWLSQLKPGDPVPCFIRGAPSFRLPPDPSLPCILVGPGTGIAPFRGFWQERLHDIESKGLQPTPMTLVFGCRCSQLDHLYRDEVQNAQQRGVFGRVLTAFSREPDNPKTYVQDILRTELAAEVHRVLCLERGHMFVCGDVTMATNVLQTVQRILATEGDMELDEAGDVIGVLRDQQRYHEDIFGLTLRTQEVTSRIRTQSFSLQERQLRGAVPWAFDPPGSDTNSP
Procedure, shortened: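 HepG2 stressed with palmitate 100 µmol/L-BSA plus glycomimetics 1 µmol/L. Lysed in RIPA, 30 µg protein by SDS-PAGE onto PVDF. Blocked 1 h in 5% milk/TBS-T; rabbit anti-phospho-eNOS overnight at 4 °C, HRP secondary 1 h at RT, ECL detection. Signal quantified by densitometry.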

[7] = Metabolic stability in rat liver microsomes assessed as intrinsic clearance at 3 uM measured up to 45 mins in presence of NADPH by LC-MS/MS analysis; assay type: ADME, Microsome; conditions: read-out: CLH
Procedure, shortened: (§1)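 Pooled liver microsomes 0.5 mg/mL protein in 0.1 M phosphate pH 7.4 with compound 3 µM (0.25% DMSO), prewarmed at 37 °C. Started with NADPH 1 mM; sampled at 0, 5, 15, 30, 45 min into methanol. Minus-NADPH control at 45 min; single incubations. t½ = 0.693/k; CLint = V×0.693/t½ in µL/min/mg protein.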

[8] = Kinetic solubility of compound in PBS at pH 7.4 incubated for 2 hrs by turbidometric analysis; assay type: physicochemical; conditions: read-out: Kinetic_solubility
Procedure, shortened: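 DMSO solutions diluted 1 in 100 into 0.01 M PBS pH 7.4 (final 1% DMSO) to give 1–100 µM; 7 replicate wells. Incubated 2 h at 37 °C, absorbance read at 620 nm. Solubility estimated as the concentration raising absorbance above vehicle.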

[9] = Metabolic stability in rat liver microsomes assessed as half life at 3 uM measured up to 45 mins in presence of NADPH by LC-MS/MS analysis; assay type: ADME, Microsome
Procedure, shortened: as §1

[10] = Metabolic stability in mouse liver microsomes assessed as intrinsic clearance at 3 uM measured up to 45 mins in presence of NADPH by LC-MS/MS analysis; assay type: ADME, Microsome; conditions: read-out: CLH
Procedure, shortened: as §1

[11] = Metabolic stability in mouse liver microsomes assessed as half life at 3 uM measured up to 45 mins in presence of NADPH by LC-MS/MS analysis; assay type: ADME, Microsome
Procedure, shortened: as §1

[12] = molecular target: Voltage-gated inwardly rectifying potassium channel KCNH2 (Homo sapiens, UniProt Q12809); assay: Inhibition of recombinant human ERG expressed in CHO cells at -80 mV holding potential by automated patch clamp method; assay type: cell-based
Voltage-gated inwardly rectifying potassium channel KCNH2, sequence (Q12809 whole entry): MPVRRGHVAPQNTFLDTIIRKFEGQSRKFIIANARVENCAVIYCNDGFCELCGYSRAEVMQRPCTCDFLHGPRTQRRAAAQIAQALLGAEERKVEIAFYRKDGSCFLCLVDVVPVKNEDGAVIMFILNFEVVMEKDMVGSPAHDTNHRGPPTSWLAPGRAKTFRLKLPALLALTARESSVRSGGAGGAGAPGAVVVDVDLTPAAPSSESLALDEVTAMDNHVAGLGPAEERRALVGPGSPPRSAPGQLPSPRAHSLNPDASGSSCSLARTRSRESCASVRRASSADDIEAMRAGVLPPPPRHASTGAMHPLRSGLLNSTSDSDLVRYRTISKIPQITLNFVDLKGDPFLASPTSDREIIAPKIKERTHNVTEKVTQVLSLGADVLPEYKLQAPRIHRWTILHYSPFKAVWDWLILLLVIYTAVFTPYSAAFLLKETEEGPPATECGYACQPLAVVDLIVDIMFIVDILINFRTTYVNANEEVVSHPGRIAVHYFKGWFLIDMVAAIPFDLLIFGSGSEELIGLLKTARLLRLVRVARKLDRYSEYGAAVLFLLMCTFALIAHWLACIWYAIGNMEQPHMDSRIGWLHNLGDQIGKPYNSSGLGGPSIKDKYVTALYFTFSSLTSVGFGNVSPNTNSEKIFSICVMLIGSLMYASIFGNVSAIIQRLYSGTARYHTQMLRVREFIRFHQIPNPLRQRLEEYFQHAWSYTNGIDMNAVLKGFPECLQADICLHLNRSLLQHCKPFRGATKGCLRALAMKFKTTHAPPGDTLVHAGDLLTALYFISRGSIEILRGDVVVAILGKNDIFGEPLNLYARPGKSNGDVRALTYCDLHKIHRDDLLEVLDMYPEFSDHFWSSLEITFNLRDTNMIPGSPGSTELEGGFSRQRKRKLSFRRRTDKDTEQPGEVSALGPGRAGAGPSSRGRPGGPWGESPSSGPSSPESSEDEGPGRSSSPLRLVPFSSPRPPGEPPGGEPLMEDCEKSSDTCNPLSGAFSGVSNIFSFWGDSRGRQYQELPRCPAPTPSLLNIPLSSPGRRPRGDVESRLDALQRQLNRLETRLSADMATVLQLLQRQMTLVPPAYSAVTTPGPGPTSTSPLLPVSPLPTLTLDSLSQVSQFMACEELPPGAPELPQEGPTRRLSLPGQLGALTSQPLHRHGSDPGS
Procedure, shortened: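 hERG-CHO cells on automated IonWorks patch clamp at room temperature. Extracellular DPBS pH 7.2, HEPES-buffered intracellular solution, amphotericin B perforation. Compounds typically at 0.008–25 µM (5-fold steps, final DMSO 0.25%), 300 s exposure, 4 replicate wells. Response is post/pre current ×100; IC50 from Hill fit.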

Row | Compound | Stabilty [4] | Activity [6] | microsomal CLint at 3 µM [7] | solubility kinetic at 2 h [8] | half-life at 3 µM [9] | microsomal CLint at 3 µM [10] | half-life at 3 µM [11] | Activity (HepG2 (Homo sapiens)) | inhibition (INH) (HepG2 [1]) | Activity (HepG2 [2]) | inhibition (INH) (HepG2 [3]) | Activity (HepG2 [5]) | IC50 [12]
1 | COC(=O)c1cc(OC[C@H](COS(=O)(=O)[O-])OS(=O)(=O)[O-])ccc1OCCCCOS(=O)(=O)[O-].[Na+].[Na+].[Na+] | Stable | 613% | – | – | – | – | – | Non-Toxic | 31% | Non-Toxic | 23% | 52% | –
2 | COC(=O)c1cc(OC[C@@H](COS(=O)(=O)[O-])OS(=O)(=O)[O-])ccc1OC[C@H](COS(=O)(=O)[O-])OS(=O)(=O)[O-].[Na+].[Na+].[Na+].[Na+] | Stable | 342% | 9.56 µL/min/mg | > 100 µM | 2.42 h | 0.755 µL/min/mg | 30.7 h | Non-Toxic | 29% | Non-Toxic | 28% | 110% | –
3 | COC(=O)c1cc(OC[C@H](COS(=O)(=O)[O-])OS(=O)(=O)[O-])ccc1OC[C@@H](COS(=O)(=O)[O-])OS(=O)(=O)[O-].[Na+].[Na+].[Na+].[Na+] | Stable | 318% | 0.649 µL/min/mg | > 100 µM | 35.7 h | 2.88 µL/min/mg | 8.03 h | Non-Toxic | 31% | Non-Toxic | 29% | 62% | > 25 µM
4 | O=C([O-])c1cc(OC[C@@H](O)CO)ccc1OC[C@H](O)CO.[Na+] (mixture of isomers) | – | 294% | – | – | – | – | – | – | 27% | – | 19% | 52% | –

Second part, led by results:

Row | Stabilty [4] | Activity [6] | microsomal CLint at 3 µM [7] | solubility kinetic at 2 h [8] | half-life at 3 µM [9] | microsomal CLint at 3 µM [10] | half-life at 3 µM [11] | Compound | Activity (HepG2 (Homo sapiens)) | inhibition (INH) (HepG2 [1]) | Activity (HepG2 [2]) | inhibition (INH) (HepG2 [3]) | Activity (HepG2 [5]) | IC50 [12]
5 | – | 312% | – | – | – | – | – | O=C([O-])c1cc(OC[C@H](O)CO)ccc1OC[C@@H](O)CO.[Na+] (mixture of isomers) | – | 21% | – | 23% | 41% | –
6 | Stable | 397% | – | – | – | – | – | COC(=O)c1cc(OC[C@@H](COS(=O)(=O)[O-])OS(=O)(=O)[O-])ccc1OCCCCOS(=O)(=O)[O-].[Na+].[Na+].[Na+] | Non-Toxic | 27% | Non-Toxic | 39% | 63% | –
7 | – | 286% | – | – | – | – | – | COC(=O)c1cc(OC[C@H](O)CO)ccc1OC[C@@H](O)CO (mixture of isomers) | – | 26% | – | 36% | 46% | –
